Source: PubChem BioAssay
Most compounds without a hit are left out; they make up all but 3.3% or so of the library.
UHRF1 MBD2 ctr: blocks human UHRF1 binding to methylated DNA; Q96T88; UHRF1 binding to methylated oligo, TR-FRET; inhibition, % at 4.4 µM; hit rate 0.75% among 370,000; AID 687016; in the data active means inhibition above about 21%;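 further: UHRF1 SRA domain binding a hemimethylated CpG hairpin DNA probe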
PRMT1 inh: PRMT1 (human) inhibition, primary screen. inhibition, % at 2.79 µM. recombinant PRMT1, activity-based probe fluorescence polarization. AID 652257. Q99873. hit rate 1.3% among 370,000;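 active means inhibition above about 21% made by adding two undisclosed values, limit read from the data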
LEDGF integ inh: blocks HIV-1 LEDGF/p75-dependent DNA integration; hit rate 0.64% among 370,000; inhibition, % at 3.7 µM; TR-FRET IN-LEDGF/p75 DNA integration, Eu/Cy5; AID 743269;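 active means inhibition above the screen-wide mean plus 3 SD, cut at about 13% in these data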;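 further: signal is the Cy5 over europium emission ratio at 671 and 618 nm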
SIAE inh: blocks human sialic acid acetylesterase | Q9HAT2 | SIAE FP-Rh probe binding, fluorescence polarization | inhibition, % at 9.66 µM | hit rate 0.69% among 370,000 | AID 1053197;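 active means inhibition above a cutoff: mean of compounds within the control limits plus 3 SD of those, cut at about 17% in these data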
MBD2 inh: blocks human MBD2 binding to methylated DNA. Q9UBB5. TR-FRET, MBD2 binding to methylated oligonucleotide. inhibition, % at 4.4 µM. hit rate 0.31% among 370,000; in the data active means inhibition above about 13%
TDP2 inh: blocks human TDP2 phosphodiesterase activity; inhibition, % at 12.8 µM; hit rate 0.34% among 370,000; recombinant TDP2, T5PNP hydrolysis, p-nitrophenol absorbance 415 nm;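 active means inhibition above the mean of all tested compounds plus 3 SD, set per campaign, cut at about 25% in these data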
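Assay system: Recombinant human TDP2 | Quantity: 120 nM TDP2 per well | Incubation: 2 h at 37 °C | Signal: Epi absorbance | Evaluation: Percent inhibition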
PRMT1 inh conf: confirmation of human PRMT1 inhibitors; recombinant His-PRMT1, activity-based probe fluorescence polarization; hit rate 42% among 3,300; AID 687036; inhibition, % at 2.79 µM; shares compounds with PRMT1 inh;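 active means mean inhibition across replicates above the hit cutoff derived for the earlier primary screen, cut at about 22% in these data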
Of the large screens only hits and unclear results are named; the others gave an inactive call (follow-up assays come after a bar, where shown).

CCn1cc(/C=C/C(=O)Nc2ccc(C)cc2Br)cn1	none
Cc1cc[n+](-c2[nH]c(=O)sc2/C=N/NC([S-])=Nc2ccccc2)cc1	PRMT1 inh 67 | PRMT1 inh conf 29
COc1ccc(CN2C=C3C(=O)C(C)(OC(=O)C4CCCC4)C(=O)C=C3C=C2c2ccsc2)cc1 (stereo not given)	none
Cn1c(=O)c(=O)n(C)c2cc(N3CCOCC3)c(NS(=O)(=O)c3ccc([N+](=O)[O-])cc3)cc21	PRMT1 inh 25 | PRMT1 inh conf inactive
Cc1ccc(-n2c(Cc3cccs3)nnc2SCc2ccc([N+](=O)[O-])cc2)cc1	none
CC(=O)N[C@@H]1C[C@@H]2O[C@@H](CO)CC[C@@H]2O[C@@H]1CCc1ccc(C#CC2(O)CCCC2)cc1	none
O=C(CNC(=O)c1cccs1)NCC(=O)OCC(=O)c1ccc([N+](=O)[O-])cc1	PRMT1 inh 70 | PRMT1 inh conf 41
O=C1NNC(c2ccccc2)=N/C1=C\c1ccco1	PRMT1 inh 29.8 | PRMT1 inh conf inactive
C[C@@H]1CN([C@@H](C)CO)C(=O)c2cc(Br)cnc2O[C@H]1CN(C)C(=O)C1CCCCC1	none
O=C(O)CSC1CC(=O)N(c2ccc(Cl)c(Cl)c2)C1=O (stereo not given)	PRMT1 inh 48 | PRMT1 inh conf 36
CCc1ccc[n+](-c2[nH]c(=O)sc2/C=N/NC([S-])=Nc2ccccc2)c1	PRMT1 inh 87 | PRMT1 inh conf 40
Clc1ccc2c(N/N=C/c3cccnc3)ccnc2c1	none
c1ccc(-c2csc(NNC3=NCCCCC3)n2)cc1	PRMT1 inh 67 | PRMT1 inh conf inactive
Cc1cccc(NCc2nc(SCC(=O)Nc3ccccc3Br)n[nH]2)c1	none
Cc1ccc(C(=O)C2CCN(CC(=O)NCc3cccs3)CC2)cc1	none
CCNc1nc(NC(C)(C)C)nc(N2CCCC2)n1	PRMT1 inh 32 | PRMT1 inh conf inactive
S=c1nccc(-c2cccs2)[nH]1	PRMT1 inh 49 | PRMT1 inh conf 22
NS(=O)(=O)c1ccc(CCNC(=O)c2cc(-c3ccco3)nc3ccccc23)cc1	PRMT1 inh 51.3 | PRMT1 inh conf inactive
CCOc1ccccc1C(=O)N[C@H](C(=O)NNC(=O)c1cccs1)C(C)C	none
CN1CCN(C(=S)C(=O)NCc2ccccc2)CC1	none
COc1ccc(S(=O)(=O)N2CCCCC2)cc1NC(=O)CCc1nc2ccccc2c(=O)[nH]1	none
O=c1[nH]c(-[n+]2ccccc2)c(/C=N/NC([S-])=Nc2ccccc2)s1	PRMT1 inh 50 | PRMT1 inh conf inactive
CCOC(=O)CC[C@@]1(C(=O)OCC)C[C@@H](CC(=O)NCCCOC)C(=O)N2CCCC=C21	none
CCN(Cc1cn(CC2CCCCC2)nn1)S(=O)(=O)c1ccccc1Br	none
O=C1CSC(=S)N1/N=C/c1cccnc1	PRMT1 inh 48 | PRMT1 inh conf inactive
O=C(COC(=O)C1CCCCC1)Nc1cc([N+](=O)[O-])ccc1F	none
O=C(CN1C(=O)c2ccccc2C1=O)NC1CCS(=O)(=O)C1 (stereo not given)	none
Cc1ccc2cc(CN(Cc3ccco3)C(=O)c3cccs3)c(=O)[nH]c2c1	PRMT1 inh 30 | PRMT1 inh conf inactive
Cc1cc(C)cc(-n2nnn(C3C/C(=N/NC(N)=S)C4OCC3O4)c2=S)c1 (stereo not given)	PRMT1 inh 25.6 | PRMT1 inh conf inactive
CCCc1c(O)nc(SC2CC(=O)N(c3cc(OC)ccc3OC)C2=O)[nH]c1=O (stereo not given)	none
O=C(NCCNCc1ccccc1)c1ccco1	PRMT1 inh 28 | PRMT1 inh conf inactive
CCCCCCNC(=O)c1cc(-c2ccco2)nc2ccccc12	PRMT1 inh 42.2 | PRMT1 inh conf inactive
Cc1cc(C)nc(SCC(=O)c2cc3ccccc3oc2=O)n1	PRMT1 inh 25 | PRMT1 inh conf inactive
Cc1cc(C)c[n+](-c2[nH]c(=O)sc2/C=N/NC([S-])=Nc2ccccc2)c1	PRMT1 inh 48 | PRMT1 inh conf 31
CCOc1ccccc1N1C(=O)CC(Sc2n[nH]c(-c3ccccc3)n2)C1=O (stereo not given)	PRMT1 inh 73 | PRMT1 inh conf 78
Cc1ccc(SSc2cc(C)ccc2N)c(N)c1	PRMT1 inh 70 | PRMT1 inh conf 87
Cc1[nH]c2ccc(-c3n[nH]c(=S)n3-c3ccccc3)cc2c1C	none
N#Cc1ccc2sn(-c3ccccc3)c(=O)c2c1	PRMT1 inh 87 | PRMT1 inh conf 98
Cc1ccc(/C=c2\sc3n(c2=O)CN(c2ccc(Br)cc2)CN=3)o1	PRMT1 inh 36 | PRMT1 inh conf inactive
O=C(CCNC(=O)c1ccco1)NCc1ccccc1	none
O=C(O)C1CCN(C(=O)CSc2nc3ccccc3s2)CC1	none
O=c1c2ccccc2sn1-c1ccc(Cl)cc1Cl	PRMT1 inh 74.5 | PRMT1 inh conf 93.6
CN(C)c1cccc(/C=C2\CC3(OC(=O)C4CCCC4)CCCN2C3)c1 (stereo not given)	none
S=C(Nc1ccccc1Br)OCCN1CCCC12CCC(c1ccccc1)CC2 (stereo not given)	PRMT1 inh 35 | PRMT1 inh conf 31
COC(=O)[C@]12C[C@H](CC(=O)NCCCCc3ccccc3)C(=O)N(Cc3cccc4ccccc34)C1=C[C@H](C(C)(C)C)O[C@@H]2C	none
O=C(CSc1ccccc1)NC1CCCCN(Cc2ccc(Cl)cc2)C1=O (stereo not given)	none
O=C(NCC1CCCO1)c1cc(-c2ccco2)nc2ccccc12 (stereo not given)	PRMT1 inh 72.6 | PRMT1 inh conf inactive
C=C(C)Cn1c(SCC(=O)N/N=C(\C)c2ccc(Br)cc2)nnc1-c1ccc(Br)cc1	none
COc1ccc(-c2nnc3sc(COc4ccccc4)nn23)cc1	none
COc1ccc(CNC2CCC23CCCCC3)cc1OC (stereo not given)	none
CCC1CCC(C(=O)NNC(=O)c2cc(-c3ccco3)[nH]n2)CC1 (stereo not given)	PRMT1 inh 83.0 | PRMT1 inh conf inactive
S=c1[nH]nc(-c2ccco2)n1/N=C/c1cccc(Cl)c1Cl	PRMT1 inh 33 | PRMT1 inh conf 33
COc1cccc(/C=C2/CCC(CN(C)C)C2=O)c1 (stereo not given)	PRMT1 inh 41 | PRMT1 inh conf 71
